Experimental data: the RNAGym collection of RNA variant scans (doi:10.1126/science.aae0568)
This sample holds only a part of the variants without activity.

B1: tRNA (parent)
chain: GUUCCGUUGGCGUAAUGGUAACGCGUCUCCCUCCUAAGGAGAAGACUGCGGGUUCGAGUCCCGUACGGAACG

Variants of: B1
Assay: yeast fitness relative to wild type (ratio to wild type); higher = fitter; tRNA-Arg(CCU), competitive growth, 37 C, YPD
Outline: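 A pool of Saccharomyces cerevisiae strains, each with a tRNA-Arg(CCU) gene variant at the native genomic locus, was competed in YPD at 37°C for 24 hours across six parallel replicates. The variants had been chemically synthesised at a 3% per-site mutation rate over 69 sites, and gene amplicons before and after competition were read by 100-nucleotide paired-end sequencing. Darwinian fitness relative to wild type rested on changes in genotype frequencies. Genotypes required ≥ 100 starting reads, and estimates < 0.5 were set to 0.5.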

Compared with GUUCCGUUGGCGUAUUGGUAACGCGUCUCCCGCCUAAGGAGAAAACUGCGGGUUCGAGUCCCGUACGGAACG, GUUCCGUUGGCGUAUUGGUAACGCGUCUCCCUCCUAACAAGACGACUGCGGGUUCGAGUCCCGUACGGAACG is lower in yeast fitness: 0.555 for the first, no more than 0.5 for the second.

Compared with GUUCCGUUGGCGUAUUGGUAACGCGUCUCCCUCCUAAGGAGAAGACUGCGGGAUCGAGUCCCGUACGGAACG, GUUCCGUUGGCGUAUUGGUAACGCGUCUCCCUCCUAAGGAGAAGACUCCGGGUUCGAGUCCCGUACCGAACG is lower in yeast fitness: 0.648 for the first, no more than 0.5 for the second.

Going from GUUCCGUUGGCGUAUUGGUAACGCGUCUCCCUCCUAAAGAGAAGACUGCGGGUUCGAGUCCCGUACGGAACG to GUUCCGUUGGCGUAUCGCUAACGCGUCUACCUCCUAAGGAGAGGGCUGCGGGUUCGAGUCCGGUACGGAACG, the yeast fitness falls from 0.635 to no more than 0.5.

Compared with GUUCCGUUGGCGUAUUGGCAACGCGUCUCCCUCCUAACGAGAAGACUGCGGGUUCGAGUCCCGUACGGAACG, GUUCCGUUGGCGUAUUGGUAACGCGUCUCCCUCCUAAGGAGAAGACUGCAGGUUGGAGUCCCGUACGGAACG is higher in yeast fitness: 0.589 for the first, 0.666 for the second.

GUUCCGUUGGCGUAUUGGUAACGCGUCUCCCUCCAAAGGAGAGGACUGCGGGUUCGAGUCCCGUACCGAACG and GUUCCGUUGGCGUAUUGGUAACGCGUCUCCCUCCUAAGGAGAAGACUGCGGGAUCGAGUCCCAUACGGAACG cannot be ordered by yeast fitness: no more than 0.5 for the first, no more than 0.5 for the second.

First: GUUCCGUUGGCGUAUUGGUAACGCCUCUCCCUCCUAAGGAGAAGACUGCGGGUUCGAGUCUCCUACGGAACG
Second: GUUCCGUUGGCGUAUUGGUAACGCGUCUCCCUCCUAAGGAGAAGACUGCGGGUCCGAGUCCCGUACGGAACG
The yeast fitness of the first is lower: 0.545 for the first, 0.703 for the second.

Going from GUUCCGUUGGCGUAUUGGUAACGCGUCUCCCUCCUAAGGAGAAGACUGCGGGUGCGAGUCCCGUACGGAACG to GUUCCGUUGGCGUAUGGGUAACGCGUCUCCCUCCUAAGGAGAAGACUGCGGGUUAGCGCCCCGUACGGAACG, the yeast fitness falls from 0.539 to no more than 0.5.

First: GUUCCGUUGGCGUAUUGGUAACGCGUCUCCCUCCUAAGGAGAAGACUGCAGGUUCGAGUCCCGUACGGAACG
Second: GUUCCGUUGGCGUAUUGGUAACGCGUCCCCCUCCUAAGGAGAAGACUGCGGGUUGGAGUCCCGUACGGAACG
The yeast fitness of the first is higher: 0.708 for the first, 0.589 for the second.

Compared with GUUCCGUUGGCGUAUUGGUAACGCGUCUCCCCCCUAAGGAGAAGACUGCGGCUUCGAGUCCCGUACGGAACG, GUUCCGUUGGCGUAUUGGUAACGCCUCUCCCUCCUAAGGAGAAGACUGCGGGUUCGAGACCCGUACGGAACG is lower in yeast fitness: 0.539 for the first, no more than 0.5 for the second.

First: GUUCCGUUGGCGUAUUGGUAACGCGUCACCCUCCUAAAGAGAAGACUGCGGCUUCGAGUGCCGUACGGAACG
Second: GUUCCGUUGGCGUAUUGGAAACGCGUCUCCCUCCUAAGGAGAAGCCUGCGGGUUUGUGUCCCGUACGGAACG
The yeast fitness of the first is lower: no more than 0.5 for the first, 0.583 for the second.

First: GUUCCGUUGGCGUAUUGGUAACGCGUCUCCCUCCUAAGGAGAAAACUGCGGGUUCGAGUCCCGUACGGAACG
Second: GUUCCGUUGGCGUAUUGGUAACGCGUCUCCCUCCUAAGGAGAAGACUGCGGCUUCGAGUCCCGUACGAAACG
The yeast fitness of the first is higher: 0.65 for the first, no more than 0.5 for the second.

GUUCCGUUGGCGUAUUGGUAACGCGUCUCCCGCCUAAGGAGAAAACUGCGGAUUCGAGUCUCGUACGGCACG and GUUCCGUUGGCGUAUCGGUAACGCGUCUCCCUCCUAAGGAGAAGACUGCGGGUUCGAGUCCCGUGCGGAACG cannot be ordered by yeast fitness: no more than 0.5 for the first, no more than 0.5 for the second.

Going from GUUCCGUUGGCGUAUUGGUAACGCGUCUCCCUCCUAAGGAGAAGACUGCGGGUUCGAGUCCCGUACGAAACG to GUUCCGUUGGCGUAUUGGUAACGCGUCUCCCUCCUAACGAGACGACUGCGGGUUCGAGUCCCGUACGGAACG, the yeast fitness falls from 0.62 to no more than 0.5.

GUUCCGUUGGCGUAUUGGUAACGCGACUCCCUCCUAAGGAGAAGACUGCGGGUUCGAGUUCCGUACAGAACG and GUUCCGUUGGCGUAUCGGUAACGCGUCUCCCUCCUAACAAGACGACUGCGGGUUCGAGUGCCGUCCGGAACG cannot be ordered by yeast fitness: no more than 0.5 for the first, no more than 0.5 for the second.

Compared with GUUCCGUUGGCGUAUUGGUAACGCGUCUCCCUCCUAACGAGAAGAUUGCGGGUUCGAGUCCCGUACGGUGCG, GUUCCGUUGGCGUAUUGGUAACGCGUCUCCCCCCUAAGGAGCAGACUGCGGGUUCGAGUCCCGUACGGAACG is higher in yeast fitness: no more than 0.5 for the first, 0.596 for the second.

GUUCCGUUGGCGUAUUGGUAACGCGUCUCCCUCCUAAGGAGAAGACUGCCGGUCCGAGUCCCGUACGGAACG and GUUCCGUUGGCGUAUUGGCAACCCGUGUCCCUCCUAAGGAGAAGCCUGCGGGUUCGAGUCCCCUACGGAACG cannot be ordered by yeast fitness: no more than 0.5 for the first, no more than 0.5 for the second.

GUUCCGUUGGCGUAUUGGUAACGCGUCUCCCUCCUAAGGAGAAGACAGCGGGUUCGAAUCCCGUCCGGAACG and GUUCCGUUGGCGUAUGGGUAACGCGUCUCCCUCCUAAGAAGAAGACUGCGGGUUCGAGUGCCGUACGGAGCG cannot be ordered by yeast fitness: no more than 0.5 for the first, no more than 0.5 for the second.

GUUCCGUUGGCGUAUUGGUAACGCGUCCCCCUCCUAAGGAGAAAACUGCGGGUUCGGGUCCCGUACGGAACG and GUUCCGUUGGCGUAUUGGUAACGCGACUCCCUCCUAAGGAGAAGACUGCGGGUUCGCGUCCCGUACGGAACG cannot be ordered by yeast fitness: no more than 0.5 for the first, no more than 0.5 for the second.

GUUCCGUUGGCGUAUUGGUAACGCGUCUCCCUCCUAACAAGACGACUGCGGGUCCGAGUGCCGUCCGGAACG gave a yeast fitness of no more than 0.5.
